Assay results: ChEMBL document CHEMBL4627337, “Synthesis and pharmacokinetic study of a 11C-labeled cholesterol 24-hydroxylase inhibitor using 'in-loop' [11C]CO2 fixation method” (Bioorg Med Chem Lett, 2020); call rule not given here
pKi: −log10 of the molar value.

Key:
[1] = Drug uptake in iv dosed mouse kidney assessed as per gram of wet tissue measured after 5 to 60 mins; type: ADME, organism-based; settings: read-out: Drug uptake
Procedure, shortened: (§1)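 Ex vivo whole-body biodistribution in mice after intravenous radioligand injection. Tissues collected at 5, 15, 30 and 60 min; radioactivity expressed as %ID/g, mean ± SD, n = 4 per time point.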

[2] = Drug uptake in iv dosed mouse lung assessed as per gram of wet tissue measured after 5 to 60 mins; type: ADME, organism-based; settings: read-out: Drug uptake; procedure, shortened: as §1
[3] = Drug uptake in CD1 mouse brain assessed as standard uptake value after 0.5 mins; type: ADME, tissue-based; settings: in vivo
Procedure, shortened: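 Dynamic PET acquisition in CD-1 mice over 60 min after radioligand injection; brain time–activity curves expressed as standard uptake value. Blocking arm pretreated with 2-phenylcyclopropan-1-amine (3 mg/kg); uptake compared by area under the curve.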

[4] = Stability in saline containing 5% ethanol assessed as compound radiolysis after 90 mins post formulation; type: physicochemical; settings: buffer, 1.5 h
Procedure, shortened: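 Radiotracer formulated in saline containing 5% ethanol and held for 90 min after formulation, then checked for radiolysis.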

[5] = Drug uptake in dosed iv mouse liver assessed as per gram of wet tissue measured after 5 to 60 mins; type: ADME, organism-based; settings: read-out: Drug uptake; procedure, shortened: as §1
[6] = Drug uptake in iv dosed mouse small intestine assessed as per gram of wet tissue measured after 5 to 60 mins; type: ADME, organism-based; settings: read-out: Drug uptake; procedure, shortened: as §1
[7] = Tmax in iv dosed mouse small intestine; type: ADME, organism-based; procedure, shortened: as §1
[8] = Lipophilicity, logD of compound in n-octanol and phosphate buffered saline by shake flask method; type: physicochemical
Procedure, shortened: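 Shake-flask partition of the 11C-labeled compound between n-octanol and phosphate buffered saline; logD calculated from the distribution of radioactivity between phases.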

[9] = Drug uptake in iv dosed mouse pancreas assessed as per gram of wet tissue measured after 5 to 60 mins; type: ADME, organism-based; settings: read-out: Drug uptake; procedure, shortened: as §1
[10] = Drug uptake in iv dosed mouse brain after 5 to 60 mins; type: ADME, organism-based; settings: in vivo; procedure, shortened: as §1
[11] = target: Cholesterol 24-hydroxylase (Homo sapiens, UniProt Q9Y6A2); test: Binding affinity to truncated d(2-50) 4His-tagged human CYP46A1 expressed in Escherichia coli DH5alpha as cholesterol-24 hydroxylation using cholesterol as substrate incubated for 30 mins in presence of NADPH cytochrome P450 oxidoreductase by gas chromatography-mass spectrometry
Sequence of Cholesterol 24-hydroxylase (Q9Y6A2 whole entry, the tested form may be a part): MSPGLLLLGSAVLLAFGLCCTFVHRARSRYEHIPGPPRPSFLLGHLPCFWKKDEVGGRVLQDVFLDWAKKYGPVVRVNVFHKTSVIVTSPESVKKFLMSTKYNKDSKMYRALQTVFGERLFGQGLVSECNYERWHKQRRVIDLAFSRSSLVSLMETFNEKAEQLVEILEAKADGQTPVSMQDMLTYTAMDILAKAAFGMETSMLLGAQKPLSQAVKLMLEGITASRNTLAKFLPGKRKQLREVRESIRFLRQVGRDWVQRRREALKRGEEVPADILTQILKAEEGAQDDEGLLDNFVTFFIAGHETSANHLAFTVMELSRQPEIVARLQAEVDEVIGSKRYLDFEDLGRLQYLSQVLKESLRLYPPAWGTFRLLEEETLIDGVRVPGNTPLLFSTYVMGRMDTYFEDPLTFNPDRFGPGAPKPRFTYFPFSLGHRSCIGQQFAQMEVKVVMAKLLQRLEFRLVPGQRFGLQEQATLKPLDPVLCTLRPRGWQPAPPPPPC

tissue uptake [1] | tissue uptake [2] | SUV [3] | Stability [4] | tissue uptake [5] | tissue uptake [6] | Tmax [7] | logD [8] | tissue uptake [9] | Drug uptake [10] | pKi [11] | Compound
> 10 %ID/g | > 10 %ID/g | 0.42 | Stable | > 10 %ID/g | > 10 %ID/g | 30 min | 3.05 | > 10 %ID/g | Active | – | O=[11C](NCc1ccccc1)N1CCN(c2cncnc2-c2ccccc2)CC1
– | – | – | – | – | – | – | – | – | – | 5.14 | O=C(NCc1ccccc1)N1CCN(c2cncnc2-c2ccccc2)CC1
